MrgX1 ag: activates human MrgX1 receptor signaling | MrgX1-HEK293 cells, Fluo-4 calcium fluorescence, agonist mode; active compounds read high | B-score at 10 µM | hit rate 0.44% among 310,000 | Q96LB2;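 active = calcium response B-score plate-corrected fluorescence ratio at least 3 library SD, with starting fluorescence B-score inside 5 SD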
Target sequence (Q96LB2 whole entry, looked up): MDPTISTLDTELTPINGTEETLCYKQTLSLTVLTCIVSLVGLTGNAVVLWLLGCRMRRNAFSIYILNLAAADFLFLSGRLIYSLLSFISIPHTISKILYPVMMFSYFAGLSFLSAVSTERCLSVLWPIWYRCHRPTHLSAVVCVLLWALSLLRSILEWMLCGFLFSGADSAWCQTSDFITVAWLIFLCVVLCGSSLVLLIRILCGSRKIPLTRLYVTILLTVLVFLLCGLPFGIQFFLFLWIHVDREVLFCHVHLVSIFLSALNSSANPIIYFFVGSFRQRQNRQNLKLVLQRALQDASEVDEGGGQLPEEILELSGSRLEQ
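Test system: HEK293 cells stably expressing human MrgX1 receptor; Input: fifteen thousand cells per well; Dosing: compound delivered in addition one of three; Schedule: overnight seeding, then 1 h dark dye loading; Technique: Fluo-4 NW calcium fluorescence; Measure: B-scored fluorescence response ratio; Controls: positive and negative controls per plate.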
RGS4 inh: human RGS4 inhibition; hit rate 0.45% among 310,000; HEK293 M3R/RGS4 inducible, Fluo-4 calcium flux; active compounds read high; triggered by carbachol at its EC20; B-score at 10 µM; P49798;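 active = B-score, a plate-corrected calcium signal, over three deviations above library mean, with baseline fluorescence within five deviations of library mean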;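 also: RGS4 expression induced by doxycycline in cells with stable M3 receptor; B-score is computed from the integrated fluorescence ratio over baseline after carbachol; higher B-score means a larger calcium signal and so more RGS4 inhibition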
Target sequence (P49798 whole entry, looked up): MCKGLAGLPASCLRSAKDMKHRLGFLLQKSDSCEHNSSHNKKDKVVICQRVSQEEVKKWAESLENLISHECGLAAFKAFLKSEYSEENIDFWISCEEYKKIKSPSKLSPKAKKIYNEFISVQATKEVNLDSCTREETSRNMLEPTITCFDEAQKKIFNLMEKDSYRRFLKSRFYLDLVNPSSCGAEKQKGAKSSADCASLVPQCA
RGS4 pot: RGS4 potentiation or activation. AID 463111. HEK293 M3R/inducible RGS4, carbachol calcium flux Fluo4; active compounds read low. hit rate 0.92% among 310,000. B-score at 10 µM;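 active = B-score of the integrated calcium signal more than 4 SD below the library mean, with starting fluorescence not abnormally high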;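 also: negative B-score means reduced calcium response which marks RGS4 activation or potentiation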
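System – HEK293 FlpIn-TREx cells, stable M3R, doxycycline-inducible RGS4 · Reagent – ECmax carbachol challenge · Times – compound preincubation 20 min at room temperature before agonist · Technique – Fluo4 fluorescence kinetic imaging of calcium · Measure – B score of integrated Fluo4 ratio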
MrgX1 antagonist: antagonists of human MrgX1 receptor; Q96LB2; MRGX1-HEK293 calcium flux, Fluo-4, BAM8-22 antagonism; active compounds read low; B-score at 10 µM; hit rate 1.3% among 310,000;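 active = calcium-response B-score plate-corrected more than 3 library SD below zero, starting fluorescence within 5 deviations, no agonist response on first addition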;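 also: peak minus trough fluorescence over baseline after final BAM8-22 challenge near maximal dose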
MrgX1 allo act: human MrgX1 positive allosteric modulation, primary screen; MrgX1-HEK293, Fluo-4 calcium flux, FDSS; active compounds read high; B-score at 10 µM; hit rate 0.63% among 310,000;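 active = plate-corrected calcium response at least 3 library SD above typical, normal starting fluorescence, not activating the receptor alone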;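 also: compound read alongside a low EC10 to EC30 dose of BAM8-22 agonist; peak minus trough fluorescence over baseline measured at the second addition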
RGS4 act valid: RGS4 activation, validation assay; hit rate 89% among 1,100; inhibition, % at 10 µM; HEK293 M3R/RGS4 inducible, carbachol calcium flux Fluo4; shares compounds with RGS4 pot;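 active = inhibition above 3 SD of the buffer control wells, cut at about 41% in these data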;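 also: signal is the integrated peak-minus-minimum Fluo4 fluorescence over baseline ratio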
M3R Ca counter: RGS4 activator counter-screen hit in non-induced cells. shares compounds with RGS4 pot. HEK293 M3R non-induced RGS4, Fluo4 calcium flux; after carbachol challenge at its EC90. inhibition, % at 10 µM. hit rate 82% among 1,100. AID 602283;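 active = inhibition exceeding 3 SD of buffer-only control wells, cut at about 26% in these data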;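 also: percent drop in integrated peak-minus-baseline over baseline Fluo4 ratio after carbachol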
Hits are given with their value; n = inactive; x = no result shown. An excerpt weighted towards active compounds, which were near 3.5% of everything screened.

SMILES	MrgX1 ag	RGS4 inh	RGS4 pot	MrgX1 antagonist	MrgX1 allo act	others
CCc1cc2c(s1)N(CC(=O)OC)C(=O)CN=C2c1ccccc1OC	n	n	n	n	n
O=C(c1cccs1)C1CN2CCC1CC2 (stereo not drawn)	n	n	-9.31	n	n	RGS4 act valid=60.0;M3R Ca counter=n
CN(CCc1ccccc1)Cc1c[nH]c2ccccc12	n	n	n	n	n
CCCNC(=O)c1c(N)n(CC2CCCO2)c2nc3ccccc3nc12 (stereo not drawn)	n	n	n	n	n
O=C(COc1ccc(Cl)cc1)N1CCN(C2CCCC2)CC1	n	n	n	n	n
CC1CN2c3ccc([N+](=O)[O-])cc3CC3(C(=O)N(C)C(=O)N(C)C3=O)C2C(C)O1 (stereo not drawn)	n	n	n	n	n
CC1(C)CC[C@]2(C)CC[C@]3(C)C4C[C@@H]5OO[C@@]6(O5)C(CCCC6(C)C)[C@]4(C)CC[C@@]3(C)C2C1 (stereo partly drawn)	n	x	x	n	n
OC(c1ccccc1)(c1ccc(Cl)cc1)C1CN2CCC1CC2 (stereo not drawn)	n	n	-9.06	n	n	RGS4 act valid=78.0;M3R Ca counter=57.3
COc1ccc(-n2nc(C(=O)NCC(=O)N3CCC4(CC3)OCCO4)c3ccccc3c2=O)cc1Cl	n	n	n	n	n
CSc1ccccc1C(=O)C1CCCN(Cc2ccn[nH]2)C1 (stereo not drawn)	n	n	n	n	n
COc1ccc(C(=O)C2CCCN(Cc3cnc(C)s3)C2)cc1OC (stereo not drawn)	n	n	n	n	n
Cc1cc(C)cc(N2C(=O)NC(=O)/C(=C\c3cccn3-c3ccc(Cl)cc3)C2=O)c1	n	n	n	n	n
C[n+]1c(-c2ccccc2)cc(-c2ccc(O)cc2)cc1-c1ccccc1	n	n	n	n	n
Cn1c(O)c(C=NC2CCCCCC2)c(=O)[nH]c1=S	n	n	n	-6.4	n
CCN(CC)c1ccc(/C=C2\C(=O)NC(=S)N(c3ccc(OC)cc3OC)C2=O)o1	n	n	-7.24	n	n
N/C(=N\N=C\c1ccc(O)cc1O)N[N+](=O)[O-]	n	n	n	n	n
Oc1ccc(-[n+]2c(-c3ccccc3)cc(-c3ccccc3)cc2-c2ccccc2)cc1	n	n	-7.23	-7.85	12.3
O=C(c1ccc(Cl)cc1)C1CCCN(C2CCSCC2)C1 (stereo not drawn)	n	n	-7.88	n	n	RGS4 act valid=91.5;M3R Ca counter=54.8
CC(C)n1c(O)c(C2c3cc(Cl)ccc3Oc3[nH]c(=O)n(C(C)C)c(=O)c32)c(=O)[nH]c1=O (stereo not drawn)	x	n	n	x	x
CN=C1CN(O)C(c2ccccc2)=c2cc(Cl)ccc2=N1	n	n	n	n	9.57
Cc1ccc(NP(=O)(Oc2ccccc2F)Oc2ccccc2F)cc1C	n	n	n	n	n
NC(N)=N/N=C/c1cn(-c2ccccc2)nc1-c1cccs1	43.7	n	n	n	n
CN1CCN(Cc2cc(C(C)(C)C)c(O)c(C(C)(C)C)c2)CC1	n	n	n	-5.21	n
Cc1ccc(-c2nc3ccccc3c(=O)n2-c2cccc(C)n2)cc1	n	n	-10.4	n	n	RGS4 act valid=47.5;M3R Ca counter=83.8
COc1ccc(-[n+]2c(-c3ccccc3)cc(-c3ccccc3)cc2-c2ccccc2)cc1	n	n	n	-4.88	n
SMILES	MrgX1 ag	RGS4 inh	RGS4 pot	MrgX1 antagonist	MrgX1 allo act	others
COc1ccccc1/C=N/N=C(/N)N[N+](=O)[O-]	n	n	n	-7.7	n
CCCn1ncc(CN2CCCC(C(=O)c3cccc(OC)c3)C2)c1C (stereo not drawn)	n	n	-9.14	n	n	RGS4 act valid=91.0;M3R Ca counter=70.3
O=C1NC(=O)C(=Cc2ccc(N3CCOCC3)o2)C(=O)N1	n	n	-7.64	n	n
O=C1NC(=O)N(Cc2ccccc2)C(=O)/C1=C/c1cnn(-c2ccccc2)c1	n	n	n	-5.49	n
CCC[N+]12CCC(CC1)C(=C(c1ccccc1)c1ccccc1)C2	n	n	-11.7	n	n	RGS4 act valid=90.0;M3R Ca counter=63.8
CCc1ccccc1NC(=O)CNC1CCCCC1	n	n	n	n	n
COC(=O)C(Cc1ccc(N(CCCl)CCCl)cc1)N=Cc1ccccc1O (stereo not drawn)	n	n	-7.13	n	n
CN(CC(=O)Nc1ccccc1-c1ccccc1)C1CCCCC1	n	n	-9.56	n	n	RGS4 act valid=91.5;M3R Ca counter=55.3
O=C1C2CCCN2C(c2ccc(Cl)cc2)N1c1ccccn1 (stereo not drawn)	n	n	n	n	n
Cc1nc2ccccc2c(=O)n1-c1ccc(-c2ccccc2)cc1	n	n	n	n	n
CN1Cc2c(c(C#N)c(N)n(C)c2=S)CC1(C)C	n	n	-9.35	n	n
c1ccc(C(OCCN2CCNCC2)c2ccccc2)cc1	n	n	-9.5	n	n	RGS4 act valid=91.5;M3R Ca counter=74.3
O=C(c1ccc2c(c1)OCO2)C1CCCN(Cc2c(F)cccc2Cl)C1 (stereo not drawn)	n	n	-8.59	n	n	RGS4 act valid=92.5;M3R Ca counter=80.8
Cc1ccc(C(C)C)c(OCC#CCN2CCCC2)c1	n	n	-9.1	n	n	RGS4 act valid=91.0;M3R Ca counter=40.8
CCn1ccnc1CN1CCCC(C(=O)c2ccc(SC)cc2)C1 (stereo not drawn)	n	n	-10.3	n	n	RGS4 act valid=91.5;M3R Ca counter=89.8
O=c1[nH]c(O)c(Cc2ccc3c(c2)OCO3)c(=O)[nH]1	n	n	n	n	n
CCCCC/C(=N\O)c1c[nH]c2ccccc12	n	n	n	-6.61	n
CC12CN3CCN(C1)CC(C)(C3)C2=NO	n	n	n	n	n
COc1ccc(N2C(=O)/C(=C/c3ccc(N(C)C)o3)C(=O)NC2=S)cc1	n	n	n	n	n
COc1ccc(Cn2c(O)c(/C=N/NC(=O)c3ccncc3)c(=O)[nH]c2=O)cc1	n	n	n	n	n
O=C(c1ccc(Cl)cc1)C1CCCN(Cc2ccc3nonc3c2)C1 (stereo not drawn)	n	n	n	n	n
COC(=O)C1=Nc2ccccc2/C1=C\c1c(O)n(-c2cc(OC)ccc2OC)c(=O)[nH]c1=O	n	n	n	n	n
C[C@]12CC[C@H](O)C[C@@H]1CC[C@@H]1[C@@H]2CC[C@]2(C)[C@@H](C(=O)O)C[C@@H]12	n	n	n	n	n
CCC(=NCC1CCCO1)c1c(O)n(-c2ccc(OC)cc2)c(=O)[nH]c1=O (stereo not drawn)	n	n	n	n	n

From PubChem
